# Legend:
# Progesterone receptor [1] = target: T1, Progesterone receptor (Homo sapiens, UniProt P06401); test: Antagonist activity at human PR expressed in human T47D cells assessed as inhibition of progesterone induced alkaline phosphatase; format: functional, cell-based
# T1 sequence (P06401 whole entry): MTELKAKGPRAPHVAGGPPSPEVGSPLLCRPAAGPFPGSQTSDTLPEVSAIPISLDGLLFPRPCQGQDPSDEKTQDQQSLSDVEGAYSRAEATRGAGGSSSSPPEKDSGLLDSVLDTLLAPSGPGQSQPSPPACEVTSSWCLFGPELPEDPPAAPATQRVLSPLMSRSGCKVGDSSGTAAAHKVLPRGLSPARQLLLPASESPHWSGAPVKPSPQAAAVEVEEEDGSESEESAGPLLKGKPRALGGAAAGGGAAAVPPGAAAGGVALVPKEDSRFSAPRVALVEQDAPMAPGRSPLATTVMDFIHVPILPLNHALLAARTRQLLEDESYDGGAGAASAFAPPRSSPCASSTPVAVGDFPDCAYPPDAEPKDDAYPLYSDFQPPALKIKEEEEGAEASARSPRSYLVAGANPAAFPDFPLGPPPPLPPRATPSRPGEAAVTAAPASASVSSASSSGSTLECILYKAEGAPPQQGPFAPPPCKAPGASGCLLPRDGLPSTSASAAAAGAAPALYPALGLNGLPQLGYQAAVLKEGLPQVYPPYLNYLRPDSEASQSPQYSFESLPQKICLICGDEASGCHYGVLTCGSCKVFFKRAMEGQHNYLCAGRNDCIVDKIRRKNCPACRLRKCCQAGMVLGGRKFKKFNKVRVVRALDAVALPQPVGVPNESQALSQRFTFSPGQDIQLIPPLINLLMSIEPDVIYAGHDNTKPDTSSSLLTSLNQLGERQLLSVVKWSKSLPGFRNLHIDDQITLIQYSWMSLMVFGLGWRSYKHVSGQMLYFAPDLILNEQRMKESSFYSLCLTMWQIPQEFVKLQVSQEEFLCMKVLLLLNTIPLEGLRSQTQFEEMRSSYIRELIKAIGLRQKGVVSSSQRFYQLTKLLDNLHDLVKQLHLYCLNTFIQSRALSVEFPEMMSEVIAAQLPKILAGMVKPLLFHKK
# Progesterone receptor [2] = target: T1, Progesterone receptor; test: Agonist activity at human PR expressed in human T47D cells assessed as stimulation of alkaline phosphatase; format: functional, cell-based
# Summary of the method: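 Cell-based agonist-mode assay in T47D cells, without progesterone. Cells were suspended in DMEM/F12 with 5% charcoal-stripped FBS, then incubated with compound for 24 h at 37 °C in 5% CO2. Cells were lysed in 0.1 M Tris-HCl pH 9.8 with 0.2% Triton, and 4 mM p-nitrophenyl phosphate was added. OD405 was read every 5 min for 30 min. EC50 comes from dose-response analysis and is the mean of at least duplicates.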
# Progesterone receptor [3] = target: T1, Progesterone receptor; test: Displacement of [3H]R5020 from human PR in human T47D cells by whole cell assay; format: cell-based
# [4] = Stability in rat liver microsome assessed as half life; format: ADME; conditions: liver microsomes
# Summary of the method: (§1)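 Female rat, cynomolgus monkey and human liver microsome stability; half-life (min) reported.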
# Cynomolgus monkey = test: Induction of early menses in cynomolgus monkey at 5 mg/kg, po; format: organism-based, Macaca fascicularis; set-up: dose 5 mg/kg, route oral; conditions: in vivo
# Rattus norvegicus = organism: Rattus norvegicus; test: Antagonist activity in rat uterus assessed as progesterone-induced decidualization response in stromal cells; format: functional
# Summary of the method: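 Female rat decidualization model: compound given orally in 0.5% methyl cellulose/2% Tween 80 to antagonize the progesterone-induced decidual response of uterine stromal cells. ED50 reported.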
# [5] = Stability in cynomolgus monkey liver microsome assessed as half life; format: ADME, Macaca fascicularis; conditions: liver microsomes; summary of the method: as §1
# [6] = Stability in human liver microsome assessed as half life; format: ADME; conditions: liver microsomes; summary of the method: as §1
# [7] = Drug level in cynomolgus monkey at […], iv; format: ADME, organism-based, Macaca fascicularis; set-up: dose 0.25 mg/kg, route intravenous; conditions: in vivo
# [8] = Plasma clearance in cynomolgus monkey at […], iv; format: ADME, organism-based, Macaca fascicularis; set-up: dose 0.25 mg/kg, route intravenous
# [9] = Volume of distribution at steady state in cynomolgus monkey at […], iv; format: ADME, organism-based, Macaca fascicularis; set-up: dose 0.25 mg/kg, route intravenous; conditions: in vivo, read-out: Vdss
# [10] = Drug level in Sprague-Dawley rat at 0.5 mg/kg, iv; format: ADME, organism-based; set-up: dose 0.5 mg/kg, route intravenous; conditions: in vivo
# Summary of the method: (§2)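 Female Sprague–Dawley rats dosed as 1-in-4 cassette or discrete studies. iv in DMSO/PEG200 20:80; po in aqueous 2% Tween 80/0.5% methyl cellulose. Parameters reported: C0, Cmax, t1/2, plasma clearance, Vss, AUC0-inf and %F.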
# [11] = Half life in Sprague-Dawley rat at 0.5 mg/kg, iv; format: ADME, organism-based; set-up: dose 0.5 mg/kg, route intravenous; conditions: in vivo; summary of the method: as §2
# [12] = Plasma clearance in Sprague-Dawley rat at 0.5 mg/kg, iv; format: ADME, organism-based; set-up: dose 0.5 mg/kg, route intravenous; summary of the method: as §2
# [13] = Volume of distribution at steady state in Sprague-Dawley rat at 0.5 mg/kg, iv; format: ADME, organism-based; set-up: dose 0.5 mg/kg, route intravenous; conditions: in vivo, read-out: Vdss; summary of the method: as §2
# [14] = AUC (0 to infinity) in Sprague-Dawley rat at 0.5 mg/kg, iv; format: ADME, organism-based; set-up: time infinity, dose 0.5 mg/kg, route intravenous; conditions: plasma
compound,measurement,setting,value
N#Cc1ccc(-c2ccc3c(c2)CC(=O)N3)[nH]1,IC50,Progesterone receptor [1],300 nM
Cn1c(C#N)ccc1-c1cc(F)c2c(c1)C1(CCCCC1)C(=O)N2,EC50,Progesterone receptor [2],1.3 nM
same,IC50,Progesterone receptor [3],3.6 nM
Cn1c(C#N)ccc1-c1cc2c(cc1F)NC(=O)C2(C)C,IC50,Progesterone receptor [1],20.3 nM
same,half-life,[4],30 min
Cn1c(C#N)ccc1-c1ccc2c(c1)C(C)(C)OC(=S)N2 [TANAPROGET],EC50,Progesterone receptor [2],0.15 nM
same,IC50,Progesterone receptor [3],0.5 nM
Cn1c(C#N)ccc1-c1ccc2c(c1)C1(CCCC1)C(=O)N2,EC50,Progesterone receptor [2],300 nM
same,IC50,Progesterone receptor [3],8.1 nM
Cn1c(C#N)ccc1-c1ccc2c(c1F)C(C)(C)C(=O)N2,IC50,Progesterone receptor [1],5.9 nM
same,IC50,Progesterone receptor [3],5.5 nM
same,half-life,[4],2 min
CC#C[C@]1(O)CC[C@H]2[C@@H]3CCC4=CC(=O)CCC4=C3[C@@H](c3ccc(N(C)C)cc3)C[C@@]21C [MIFEPRISTONE],Activity,Cynomolgus monkey,60%
same,ED50,Rattus norvegicus,0.7 mg/kg
CCN1C(=O)C(C)(C)c2cc(-c3ccc(C#N)n3C)cc(F)c21,IC50,Progesterone receptor [1],29 nM
C=C1CCO[C@]12CC[C@H]1[C@@H]3CCC4=CC(=O)CCC4=C3[C@@H](c3ccc(C(C)=O)cc3)C[C@@]12C,Activity,Cynomolgus monkey,50%
Cn1c(C#N)ccc1-c1ccc2c(c1)CC(=O)N2,IC50,Progesterone receptor [1],20 nM
same,IC50,Progesterone receptor [3],80 nM
same,half-life,[4],> 30 min
same,half-life,[5],> 30 min
same,half-life,[6],> 30 min
Cn1c(C#N)ccc1-c1cc(F)c2c(c1)C1(CCCC1)C(=O)N2,EC50,Progesterone receptor [2],3000 nM
same,IC50,Progesterone receptor [3],14.7 nM
CC(=O)OCN1C(=O)C(C)(C)c2cc(-c3ccc(C#N)n3C)cc(F)c21,IC50,Progesterone receptor [1],48 nM
CCC1(CC)C(=O)Nc2ccc(-c3ccc(C#N)n3C)cc21,IC50,Progesterone receptor [3],36 nM
same,half-life,[4],10 min
same,half-life,[5],15 min
same,half-life,[6],> 30 min
CN1C(=O)C(C)(C)c2cc(-c3ccc(C#N)n3C)cc(F)c21,IC50,Progesterone receptor [1],15 nM
Cn1c(C#N)ccc1-c1ccc2c(c1)C(C)(C)OC(=O)N2,IC50,Progesterone receptor [3],4.9 nM
Cn1c(C#N)ccc1-c1ccc2c(c1)C(C)(C)C(=O)N2,IC50,Progesterone receptor [3],22 nM
same,half-life,[4],6 min
same,half-life,[5],13 min
same,half-life,[6],> 30 min
same,Activity,Cynomolgus monkey,0%
same,C0,[7],241 ng/mL
same,clearance,[8],12 mL/min/kg
same,Vd,[9],1.6 L/kg
same,C0,[10],288 ng/mL
same,half-life,[11],180 min
same,clearance,[12],9 mL/min/kg
same,Vd,[13],2.2 L/kg
same,AUC(0-inf),[14],937 ng·h/mL
CCCN1C(=O)C(C)(C)c2cc(-c3ccc(C#N)n3C)cc(F)c21,IC50,Progesterone receptor [1],27 nM
Cn1c(C#N)ccc1-c1ccc2c(c1)C1(CCCCC1)C(=O)N2,EC50,Progesterone receptor [2],2.3 nM
same,IC50,Progesterone receptor [3],3.3 nM

# From ChEMBL document CHEMBL1144664, “Design, synthesis, and SAR of new pyrrole-oxindole progesterone receptor modulators leading to 5-(7-fluoro-3,3-dimethyl-2-oxo-2,3-dihydro-1H-indol-5-yl)-1-methyl-1H-pyrrole-2-carbonitrile (WAY-255348)” (J Med Chem, 2008)
